From publication PMC6044410 (Structure (London, England : 1993), 2017)
Where “and” joins values, the source holds several entries; their conditions need not be identical. Identical values can stand only once. Like-named read-outs stand apart in the source and are kept apart here. Square brackets hold non-standard residues; d marks the D form. Peptide text beside a SMILES is read from it. * marks the point of attachment. FITC = O=C1OC2(c3ccc(O)cc3Oc3cc(O)ccc32)c2ccc(NC(=S)*)cc21; pT = C[C@@H](OP(=O)(O)O)[C@H](N)C(=O)O; pS = N[C@@H](COP(=O)(O)O)C(=O)O

Columns and labels:
[1] = biological target: GST-hTopBP1 BRCT5 WT (Homo sapiens, UniProt Q92547); assay: Fluorescence polarization binding, GST-hBRCT5 WT
[2] = biological target: human TopBP1 BRCT5, 641-746 (UniProt Q92547); assay: fluorescence polarization titration; settings: reference: pSer304 peptide mock-treated without λ phosphatase; sites S304
[3] = biological target: TopBP1 BRCT4/5, untagged and GST-tagged forms (Homo sapiens, UniProt Q92547); assay: Fluorescence polarization binding, untagged and GST-tagged TopBP1 forms compared
Method in brief: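 Untagged BRCT4/5 was prepared by overnight PreScission cleavage of the GST fusion at 4 °C, then anion exchange at pH 7.0, glutathione-bead removal of GST, and gel filtration. Read-out was ex 485/em 538 nm; KD was curve-fitted and averaged over ≥3 measurements.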

[4] = biological target: GST-hBRCT5 M689A (Homo sapiens, UniProt Q92547, M689A); assay: Fluorescence polarization binding, GST-hBRCT5 M689A
[5] = biological target: GST-human TopBP1 BRCT5 A707K (human, UniProt Q92547 641-746, A707K); assay: fluorescence polarisation
[6] = biological target: GST-human TopBP1 BRCT5 R681E/K682E (human, UniProt Q92547 641-746, R681E | K682E); assay: fluorescence polarisation
[7] = biological target: GST-human TopBP1 BRCT5 Y678A (human, UniProt Q92547 641-746, Y678A); assay: fluorescence polarisation
[8] = biological target: T1, GST-human TopBP1 BRCT5 (641-746), wild type (human, UniProt Q92547 641-746); assay: fluorescence polarisation
[9] = biological target: T2, mouse TopBP1 BRCT4/5 (553-749), untagged (mouse, UniProt Q6ZQF0 553-749); assay: fluorescence polarisation
T2 sequence (looked up): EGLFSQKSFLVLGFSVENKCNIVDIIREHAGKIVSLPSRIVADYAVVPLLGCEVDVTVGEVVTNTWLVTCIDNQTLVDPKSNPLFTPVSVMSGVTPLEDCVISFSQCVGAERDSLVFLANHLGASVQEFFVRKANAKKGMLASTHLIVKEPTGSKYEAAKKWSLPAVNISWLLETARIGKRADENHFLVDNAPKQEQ

[10] = biological target: GST-human TopBP1 BRCT4/5 (549-746) (human, UniProt Q92547 549-746); assay: fluorescence polarisation
[11] = biological target: GST-human TopBP1 BRCT5 S654A (human, UniProt Q92547 641-746, S654A); assay: fluorescence polarisation
[12] = biological target: GST-human TopBP1 BRCT5 M689A (human, UniProt Q92547 641-746, M689A); assay: fluorescence polarisation
[13] = biological target: human TopBP1 BRCT4/5 (549-746), untagged (human, UniProt Q92547 549-746); assay: fluorescence polarisation
[14] = biological target: GST-human TopBP1 BRCT5 A707D (human, UniProt Q92547 641-746, A707D); assay: fluorescence polarisation
[15] = biological target: GST-human TopBP1 BRCT5 K704A (human, UniProt Q92547 641-746, K704A); assay: fluorescence polarisation
[16] = biological target: GST-human TopBP1 BRCT5 K686E/K687E (human, UniProt Q92547 641-746, K686E | K687E); assay: fluorescence polarisation
[17] = biological target: T1, GST-human TopBP1 BRCT5 (641-746), wild …; assay: fluorescence polarisation; remark: listed apart in the source
[18] = biological target: T1, GST-human TopBP1 BRCT5 (641-746), wild …; assay: fluorescence polarisation; remark: listed apart in the source

T1 sequence (Q92547 641-746): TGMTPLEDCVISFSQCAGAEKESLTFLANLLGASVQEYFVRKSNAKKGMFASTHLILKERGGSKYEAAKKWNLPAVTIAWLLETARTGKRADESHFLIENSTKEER
GST-hTopBP1 BRCT5 WT, sequence (Q92547 641-746): as above
GST-human TopBP1 BRCT5 K704A, sequence (Q92547 641-746 K704A): as the sequence (Q92547 641-746) above, with K64A counted along it
GST-human TopBP1 BRCT5 Y678A, sequence (Q92547 641-746 Y678A): as the sequence (Q92547 641-746) above, with Y38A counted along it
GST-human TopBP1 BRCT5 K686E/K687E, sequence (Q92547 641-746 K686E/K687E): as the sequence (Q92547 641-746) above, with K46E, K47E counted along it
GST-human TopBP1 BRCT5 R681E/K682E, sequence (Q92547 641-746 R681E/K682E): as the sequence (Q92547 641-746) above, with R41E, K42E counted along it
GST-human TopBP1 BRCT5 A707K, sequence (Q92547 641-746 A707K): as the sequence (Q92547 641-746) above, with A67K counted along it
GST-human TopBP1 BRCT5 S654A, sequence (Q92547 641-746 S654A): as the sequence (Q92547 641-746) above, with S14A counted along it
GST-hBRCT5 M689A, sequence (Q92547 641-746 M689A): as the sequence (Q92547 641-746) above, with M49A counted along it
GST-human TopBP1 BRCT5 M689A, sequence (Q92547 641-746 M689A): as the sequence (Q92547 641-746) above, with M49A counted along it
human TopBP1 BRCT4/5 (549-746), untagged, sequence (Q92547 549-746): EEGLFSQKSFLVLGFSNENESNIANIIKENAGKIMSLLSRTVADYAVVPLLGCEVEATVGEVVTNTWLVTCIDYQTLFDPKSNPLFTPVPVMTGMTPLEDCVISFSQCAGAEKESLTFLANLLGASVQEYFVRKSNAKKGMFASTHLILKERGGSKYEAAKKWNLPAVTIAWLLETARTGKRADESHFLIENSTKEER
GST-human TopBP1 BRCT4/5 (549-746), sequence (Q92547 549-746): as above
TopBP1 BRCT4/5, untagged and GST-tagged forms, sequence (Q92547 549-746): as above
GST-human TopBP1 BRCT5 A707D, sequence (Q92547 641-746 A707D): as the sequence (Q92547 641-746) above, with A67D counted along it

CC(C)C[C@H](NC(=O)[C@H](CC(=O)O)NC(=O)[C@H](CCCCN)NC(=O)[C@H](COP(=O)(O)O)NC(=O)[C@@H](NC(=O)[C@H](CO)NC(=O)[C@H](CC(C)C)NC(=O)[C@@H](NC(=O)[C@H](CC(=O)O)NC(=O)[C@H](CCC(=O)O)NC(=O)[C@H](CCCCN)NC(=S)Nc1ccc2c(c1)C(=O)OC21c2ccc(O)cc2Oc2cc(O)ccc21)C(C)C)[C@@H](C)O)C(N)=O [pSer338] ({FITC}-KEDVLST[pS]KDL-NH2)
Kd [1]: ≥ 300 µM

BLM (Bloom syndrome, RecQ-like helicase) 297-309 (from UniProt P54132) λ phosphatase-treated pSer304 peptide
KD [2]: weaker; reference 2.6 ± 0.4

CC[C@H](C)[C@H](NC(=O)[C@@H](NC(=O)[C@H](CCC(=O)O)NC(=O)[C@H](CCC(=O)O)NC(=O)[C@@H]1CCCN1C(=O)[C@H](CO)NC(=O)[C@@H]1CCCN1C(=O)[C@@H]1CCCN1C(=O)[C@@H](NC(=O)[C@H](Cc1ccccc1)NC(=O)[C@H](CC(=O)O)NC(=O)[C@@H](NC(=O)[C@H](CC(=O)O)NC(=S)Nc1ccc2c(c1)C(=O)OC21c2ccc(O)cc2Oc2cc(O)ccc21)[C@@H](C)O)C(C)C)[C@@H](C)CC)C(N)=O [Ser304] ({FITC}-DTDFVPPSPEEII-NH2)
Kd ([1]; KD, FP, BLM pSer304 peptide treated with λ phosphatase, 1 hour at 30 °C): ≥ 60 µM

CC[C@H](C)[C@H](NC(=O)[C@@H](NC(=O)[C@H](CCC(=O)O)NC(=O)[C@H](CCC(=O)O)NC(=O)[C@@H]1CCCN1C(=O)[C@H](COP(=O)(O)O)NC(=O)[C@@H]1CCCN1C(=O)[C@@H]1CCCN1C(=O)[C@@H](NC(=O)[C@H](Cc1ccccc1)NC(=O)[C@H](CC(=O)O)NC(=O)[C@@H](NC(=O)[C@H](CC(=O)O)NC(=S)Nc1ccc2c(c1)C(=O)OC21c2ccc(O)cc2Oc2cc(O)ccc21)[C@@H](C)O)C(C)C)[C@@H](C)CC)C(N)=O [pSer304] ({FITC}-DTDFVPP[pS]PEEII-NH2)
Kd [3]: 3 to 6 µM

CC[C@H](C)[C@H](NC(=O)[C@H](Cc1ccccc1)NC(=O)CNC(=S)Nc1ccc2c(c1)C(=O)OC21c2ccc(O)cc2Oc2cc(O)ccc21)C(=O)N[C@@H](CC(=O)O)C(=O)N[C@@H](COP(=O)(O)O)C(=O)N[C@@H](CC(=O)O)C(=O)N[C@H](C(=O)N[C@@H](CC(=O)O)C(=O)N[C@H](C(=O)N[C@@H](CCC(=O)O)C(=O)N[C@@H](CCC(=O)O)C(=O)N[C@@H](CCC(=O)O)C(N)=O)C(C)C)[C@@H](C)OP(=O)(O)O [MDC1, reference compound] ({FITC}-GFID[pS]D[pT]DVEEE-NH2)
Kd [4]: 15 ± 1 µM
Kd [1]: 15 ± 1 µM

B1: FITC-labelled BLM pSer304 peptide (FITC-DTDFVPPpSPEEII-NH2) (peptide)
peptide: {FITC}-DTDFVPP[pS]PEEII-NH2
Kd [5]: 70 ± 20 µM
Kd [6]: 45 ± 2 µM
Kd [7]: 18 ± 2 µM
Kd [8]: 3.9 ± 0.3 µM
Kd [9]: 6 ± 2 µM
Kd [10]: 6 ± 1 µM
Kd [11]: 33 ± 3 µM
Kd [12]: 53 ± 4 µM
Kd [13]: 3.2 ± 0.8 µM
Kd [14]: 320 ± 40 µM
Kd [15]: 42 ± 3 µM
Kd [16]: 36 ± 3 µM
Kd [17]: 2.6 µM and 3.7 µM

B2: FITC-labelled BLM pSer338 peptide (FITC-KEDVLSTpSKDL-NH2) (peptide)
peptide: {FITC}-KEDVLST[pS]KDL-NH2
Kd [8]: 285 ± 10 µM

B3: Unphosphorylated Ser304 BLM peptide (FITC-DTDFVPPSPEEII-NH2) (peptide)
peptide: {FITC}-DTDFVPPSPEEII-NH2
Kd [18]: 60 ± 10 µM
